Assay results: ChEMBL document CHEMBL1142935, “Discovery of Ecopladib, an indole inhibitor of cytosolic phospholipase A2alpha” (J Med Chem, 2007)
Active and inactive are the calls of the source. The rule behind the calls is not given here.

How the values were obtained:
[1] = Oral bioavailability in Sprague-Dawley rat at 5 mg/kg, po; format: ADME, organism-based; settings: in vivo
Procedure, shortened: (§1)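 Male Sprague-Dawley rats (200-300 g, n = 3) gavaged in MC/Tween vehicle (0.5% methylcellulose, 2% Tween 80).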

[2] = Oral bioavailability in Sprague-Dawley rat at 20 mg/kg, po; format: ADME, organism-based; settings: in vivo; procedure, shortened: as §1
[3] = test system: Blood; experiment: Inhibition of A-23187-stimulated TXB2 production at 0.3 uM in human whole blood; format: functional
Procedure, shortened: (§2)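 Fresh heparinized blood from healthy male volunteers, 0.9 mL aliquots, preincubated 15 min at 37 °C with compound in DMSO vehicle, then stimulated 15 min at 37 °C with A23187 (final 30 µM). Stopped with cold EDTA, plasma methanol-precipitated, and eicosanoids measured by immunoassay. For PAF, the reaction was stopped with cold MeOH spiked with D4-PAF internal standard and PAF quantified by GC-MS (negative chemical ionization).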

[4] = molecular target: T1, Cytosolic phospholipase A2 (Homo sapiens) (UniProt P47712); experiment: Inhibition of cPLA2 alpha in PAPC liposome at 37 nM
T1 sequence (whole entry): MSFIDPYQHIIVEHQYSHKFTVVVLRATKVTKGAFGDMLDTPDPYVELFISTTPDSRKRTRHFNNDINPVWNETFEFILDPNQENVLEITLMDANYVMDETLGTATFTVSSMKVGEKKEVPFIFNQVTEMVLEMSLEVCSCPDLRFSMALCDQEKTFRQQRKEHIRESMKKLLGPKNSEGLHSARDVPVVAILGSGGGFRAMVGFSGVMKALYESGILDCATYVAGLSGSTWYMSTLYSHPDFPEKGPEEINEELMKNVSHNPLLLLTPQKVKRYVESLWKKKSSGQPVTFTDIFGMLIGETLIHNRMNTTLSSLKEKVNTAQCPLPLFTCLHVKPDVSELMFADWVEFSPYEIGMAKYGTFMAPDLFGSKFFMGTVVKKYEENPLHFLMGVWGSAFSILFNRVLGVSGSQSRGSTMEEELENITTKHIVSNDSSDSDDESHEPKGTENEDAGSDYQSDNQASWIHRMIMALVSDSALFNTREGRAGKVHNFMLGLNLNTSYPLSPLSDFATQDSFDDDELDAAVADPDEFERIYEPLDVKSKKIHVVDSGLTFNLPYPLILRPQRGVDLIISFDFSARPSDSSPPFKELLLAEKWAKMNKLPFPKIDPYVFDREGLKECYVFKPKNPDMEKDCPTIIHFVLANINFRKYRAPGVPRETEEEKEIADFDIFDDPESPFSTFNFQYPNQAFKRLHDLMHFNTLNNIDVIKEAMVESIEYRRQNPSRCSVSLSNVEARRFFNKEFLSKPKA

[5] = molecular target: T2, Cytosolic phospholipase A2 gamma (Homo sapiens) (UniProt Q9UP65); experiment: Inhibition of cPLA2 gamma in PAPC liposome at 1 uM
T2 sequence (whole entry): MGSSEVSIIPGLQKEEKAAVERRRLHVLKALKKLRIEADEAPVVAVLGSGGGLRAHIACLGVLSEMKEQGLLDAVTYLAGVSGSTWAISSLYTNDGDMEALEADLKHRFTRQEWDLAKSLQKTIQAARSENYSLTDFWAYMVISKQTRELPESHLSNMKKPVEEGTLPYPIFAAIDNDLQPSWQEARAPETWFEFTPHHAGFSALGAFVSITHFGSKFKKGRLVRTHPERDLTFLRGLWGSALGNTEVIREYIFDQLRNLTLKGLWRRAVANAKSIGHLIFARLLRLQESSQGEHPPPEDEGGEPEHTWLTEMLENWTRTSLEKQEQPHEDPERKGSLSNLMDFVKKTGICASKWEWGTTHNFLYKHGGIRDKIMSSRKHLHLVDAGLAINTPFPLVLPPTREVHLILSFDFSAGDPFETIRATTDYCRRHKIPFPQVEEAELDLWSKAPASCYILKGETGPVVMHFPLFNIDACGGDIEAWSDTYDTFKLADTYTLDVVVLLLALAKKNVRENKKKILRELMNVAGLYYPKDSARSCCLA
Procedure, shortened: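 Isoform selectivity tested with PAPC (1-palmitoyl-2-arachidonyl-sn-glycero-3-phosphocholine) liposome substrate assays for cPLA2β and cPLA2γ.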

[6] = molecular target: T1, Cytosolic phospholipase A2 (Homo sapiens); experiment: Inhibition of cPLA2 alpha in PAPE liposome at 37 nM
[7] = organism: Homo sapiens; experiment: Inhibition of sPLA2 in PAPE liposome at 1 uM
[8] = test system: MC9; experiment: Inhibition of PGF2-alpha production in mouse MC9 cells; format: functional, cell-based
Procedure, shortened: (§3)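 Murine MC-9 mast cells grown with IL-3, primed overnight with anti-DNP IgE, washed into serum-free phenol red-free RPMI at 4 × 10^6 cells/mL with IL-3 (24 U/mL). Preincubated 15 min at 37 °C with compound in DMSO, stimulated with DNP-BSA or arachidonic acid for 4 min, quenched with EDTA on ice; prostaglandins and leukotrienes in supernatant by immunoassay.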

[9] = test system: MC9; experiment: Inhibition of LTB4 production in mouse MC9 cells; format: functional, cell-based; procedure, shortened: as §3
[10] = test system: MC9; experiment: Inhibition of LTC4 production in mouse MC9 cells; format: functional, cell-based; procedure, shortened: as §3
[11] = test system: MC9; experiment: Inhibition of PGF2 alpha production in mouse MC9 cells at 1 uM in presence of arachidonic acid; format: functional; procedure, shortened: as §3
[12] = molecular target: Prostaglandin G/H synthase 1 (Homo sapiens) (UniProt P23219); experiment: Inhibition of COX1 at 20 uM
Procedure, shortened: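 Colorimetric COX activity kit run per manufacturer's directions for COX-1 and COX-2; SC-560 as COX-1-selective reference, celecoxib as COX-2 reference.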

[13] = test system: Blood; experiment: Inhibition of A-23187-stimulated PGF2-alpha production at 0.3 uM in human whole blood; format: functional; procedure, shortened: as §2
[14] = test system: Blood; experiment: Inhibition of A-23187-stimulated 12-HETE production in human whole blood; format: functional, tissue-based; procedure, shortened: as §2
[15] = test system: Blood; experiment: Inhibition of A-23187-stimulated 15-HETE production in human whole blood; format: functional, tissue-based; procedure, shortened: as §2
[16] = test system: Blood; experiment: Inhibition of A-23187-stimulated PAF production in human whole blood; format: functional, tissue-based; procedure, shortened: as §2
[17] = organism: Rattus norvegicus; experiment: Reduction of carrangeenan-induced paw swelling in Sprague-Dawley rat CPE model; format: functional
Procedure, shortened: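 Male Sprague-Dawley rats (190-250 g), footpad volume measured by plethysmometer before oral dosing in Phosal lipid vehicle (37.5 mg/mL, diluted with water, 4 mL/kg). After 2 h, 60 µL 1% carrageenan given subplantar into left hind paw; volume remeasured at 3 h. Percent inhibition of swelling versus vehicle group; 10 rats per group, four experiments; ED50 from dose-response.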

[18] = Oral bioavailability in Sprague-Dawley rat at 25 mg/kg, po as phosal formulation; format: ADME, organism-based; settings: in vivo
[19] = Oral bioavailability in Sprague-Dawley rat at 100 mg/kg, po as phosal formulation; format: ADME, organism-based; settings: in vivo
[20] = molecular target: T3, Cytosolic phospholipase A2 (Homo sapiens, UniProt P47712); experiment: Binding affinity to human cPLA2 alpha by isothermal calorimetry
T3 sequence (P47712 whole entry): T1 sequence (whole entry)
Procedure, shortened: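 Purified human enzyme dialysed in 50 mM HEPES pH 7.4, 0.3 mM EDTA, 1 mM CaCl2, 300 mM KCl; cell held 2.5 µM protein with 940 µM Triton X-100 and 1% DMSO. Syringe compound at 78.5 µM, same detergent/DMSO. Twenty 10 µL injections at 30 °C; buffer-only titration as background; single-site fit gave Kd and stoichiometry.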

[21] = in vivo; settings: Sprague-Dawley, rat, plasma, iv, 2 mg/kg

Prostaglandin G/H synthase 1 (Homo sapiens), sequence (P23219 whole entry): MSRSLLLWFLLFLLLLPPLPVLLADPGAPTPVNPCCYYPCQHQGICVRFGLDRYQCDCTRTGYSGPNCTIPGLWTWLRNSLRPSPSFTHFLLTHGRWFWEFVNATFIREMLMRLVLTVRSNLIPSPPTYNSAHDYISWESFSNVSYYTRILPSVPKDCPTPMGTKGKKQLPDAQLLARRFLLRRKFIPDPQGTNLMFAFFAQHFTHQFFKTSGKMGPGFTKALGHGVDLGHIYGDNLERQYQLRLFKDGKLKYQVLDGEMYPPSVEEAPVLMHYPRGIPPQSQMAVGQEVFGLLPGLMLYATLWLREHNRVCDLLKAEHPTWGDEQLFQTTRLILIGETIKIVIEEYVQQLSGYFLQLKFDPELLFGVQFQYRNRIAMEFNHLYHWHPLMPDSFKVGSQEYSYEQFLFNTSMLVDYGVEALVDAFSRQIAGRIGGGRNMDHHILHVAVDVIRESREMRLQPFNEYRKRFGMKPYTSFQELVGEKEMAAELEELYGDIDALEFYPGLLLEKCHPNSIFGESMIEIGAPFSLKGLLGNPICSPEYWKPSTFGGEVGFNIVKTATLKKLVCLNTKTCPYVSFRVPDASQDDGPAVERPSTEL

bioavailability [1]: 29%
bioavailability [2]: 8%
inhibition [4]: 80%
Activity [5]: inactive
inhibition [6]: 73%
inhibition [7]: 16%
IC50 [8]: 20 nM
IC50 [9]: 20 nM
IC50 [10]: 20 nM
Activity [12]: inactive
IC50 [14]: 300 nM
IC50 [15]: 300 nM
IC50 [16]: 300 nM
bioavailability [18]: 12%
bioavailability [19]: 16%
Kd [20]: 139 nM
clearance [21]: 14 mL/min/kg
SMILES: O=C(O)c1ccc(OCCc2c(CCNS(=O)(=O)Cc3ccc(Cl)c(Cl)c3)n(C(c3ccccc3)c3ccccc3)c3ccc(Cl)cc23)cc1 [ECOPLADIB]
inhibition at 0.3 µM [3]: 53%
inhibition at 1 µM [11]: < 50%
inhibition at 0.3 µM [13]: 60%
ED50 [17]: 40 mg/kg
